Compound activity (PubChem BioAssay)
GalR3 antagonist – human GalR3 antagonism. O60755. HEK293 GalR3-CNG cAMP membrane potential fluorescence; galR3 body fused to GalR1 C-terminus. inhibition, % at 3 µM. actives 0.44% (n = 360,000);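 active = inhibition above the screen-wide average plus 3 SD, cut at about 13% in these data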;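 note: forskolin and galanin both at EC90 stimulate the cells; cAMP rise reported by CNG channel membrane potential dye signal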
Target sequence (O60755 1-299 limits assumed): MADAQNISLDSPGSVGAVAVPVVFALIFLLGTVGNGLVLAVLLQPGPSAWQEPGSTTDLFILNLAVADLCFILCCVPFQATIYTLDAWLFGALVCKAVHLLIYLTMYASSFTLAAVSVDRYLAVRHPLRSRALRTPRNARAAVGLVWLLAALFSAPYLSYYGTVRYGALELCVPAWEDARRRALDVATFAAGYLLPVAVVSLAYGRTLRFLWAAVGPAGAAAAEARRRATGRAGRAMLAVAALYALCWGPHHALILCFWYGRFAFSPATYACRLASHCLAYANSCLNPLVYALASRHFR
NR2E3 ag-1 – agonists of human nuclear receptor NR2E3. actives 0.12% (n = 320,000). AID 2300. Q9Y5X4. GST-NR2E3/biotin-RetCOR TR-FRET, 1536-well. inhibition of corepressor binding, % at 4.78 µM;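 active = percent inhibition above the cutoff of mean plus 3 SD of all tested compounds, set per screening campaign, cut at about 20% in these data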
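Material: NR2E3–RetCOR corepressor complex / Amount: 1.35 nM GST-NR2E3 / Medium: Tris pH 7.5 / Compound: single nominal compound dose of 4.8 µM / Incubation: 5 h at 4 °C / Technique: TR-FRET, Eu(K)-anti-GST donor, streptavidin-D2 acceptor, ex 340, em 617/671 nm / Read-out basis: percent loss of FRET ratio relative to control wells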
NR2E3 ag-2 – human photoreceptor-specific nuclear receptor agonism; CHO-S Gal4-NCOR/VP16-NR2E3 two-hybrid, luciferase; inhibition of corepressor binding, % at 3.98 µM; actives 0.35% (n = 360,000);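 active = inhibition above the mean of all tested compounds plus 3 SD, cut at about 70% in these data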;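 note: higher means lower luciferase signal from less NR2E3 corepressor binding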
FXN GAA850 act – frataxin GAA850 promoter activation | actives 0.56% (n = 360,000) | activation, % at 6 µM | HEK293 lucGAA850 FXN promoter luciferase reporter, 24 h; percent of 10 µM SAHA response;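 active = activation above the average of all compounds screened plus 3 SD, cutoff fixed separately per campaign, cut at about 7.5% in these data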
V-ATPase pH – regulators of yeast V-ATPase proton transport. response, % at 10 µM. S. cerevisiae, pHLuorin cytosolic pH fluorescence. actives 0.37% (n = 350,000). AID 504577; in the data active = response mostly above about 7.3%, no sharp cut-off; inactive = mostly below about 5.4%; note: actives read high
HIV Env fusion – HIV envelope-mediated fusion inhibition. actives 1.1% (n = 360,000). HeLa-JRFL Env/CEM21 cell fusion, luciferase. inhibition, % at 12.3 µM. AID 651610;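 active = mean replicate inhibition score of at least 50 and every replicate individually at or above 50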
VATPase regulator – modulates yeast V-ATPase proton transport. response, % at 10 µM. AID 602197. actives 2% (n = 980). S. cerevisiae pHLuorin cytosolic pH. shares compounds with V-ATPase pH; in the data active = response above about 24%
Each line names hits and unclear results; the compound was inactive in the other large screens (follow-up assays come after a bar, where shown). Hits are enriched below; roughly 2.2% of the tested compounds scored in any of these assays.

CO[C@H]1CN(C)C(=O)c2cc(NC(C)=O)ccc2OC[C@H](C)N(C(=O)CC2CC2)C[C@@H]1C	none (no result: GalR3 antagonist, NR2E3 ag-1, NR2E3 ag-2, FXN GAA850 act, V-ATPase pH)
CCOC(=O)N=Nc1c(O)n(CC(=O)OC)c2ccccc12	none | VATPase regulator inactive
C[C@@H]1CN([C@H](C)CO)S(=O)(=O)c2ccc(-c3ccncc3)cc2O[C@H]1CN(C)C(=O)c1cccc(F)c1	none (no result: GalR3 antagonist, NR2E3 ag-1, NR2E3 ag-2, FXN GAA850 act, V-ATPase pH)
COc1ccc(C(=O)CNc2ccccc2C#N)cc1	V-ATPase pH 9.3 | VATPase regulator inactive
CCC(=O)N(C)C[C@H]1Oc2cc(-c3ccc(F)cc3)ccc2S(=O)(=O)N([C@@H](C)CO)C[C@@H]1C	none (no result: GalR3 antagonist, NR2E3 ag-1, NR2E3 ag-2, FXN GAA850 act, V-ATPase pH)
CCOC(=O)Cn1c(-c2ccccn2)nc2ccccc21	none (no result: HIV Env fusion) | VATPase regulator inactive
COc1ccc(NC(=O)Nc2ccc3c(c2)CC(=O)N([C@@H](C)CO)C[C@@H](C)[C@@H](CN(C)C(=O)Nc2ccc4c(c2)OCO4)O3)cc1	none (no result: GalR3 antagonist, NR2E3 ag-1, NR2E3 ag-2, FXN GAA850 act, V-ATPase pH)
COc1ccccc1C#Cc1ccc2c(c1)O[C@@H](CN(C)Cc1ccncc1)[C@H](C)CN([C@@H](C)CO)S2(=O)=O	none (no result: GalR3 antagonist, NR2E3 ag-1, NR2E3 ag-2, FXN GAA850 act, V-ATPase pH)
CCN1C(=O)C(CC(=O)Nc2ccc(OC)cc2)N(CCCN2CCN(c3ccc(F)cc3)CC2)C1=S (stereo not drawn)	V-ATPase pH 13.3 | VATPase regulator inactive
CC(OC(=O)CCCOc1ccccc1)C(=O)NC(N)=O (stereo not drawn)	none
COCc1nc2sc(C)c(C)c2c(=O)[nH]1	V-ATPase pH 12 (no result: HIV Env fusion) | VATPase regulator inactive
Cc1cc(Cl)c2oc(C(=O)N3CCOCC3)c(C)c2c1	none (no result: NR2E3 ag-1)
CCOC(=O)Cn1c(=N)n(Cc2ccccc2)c2ccccc21	none (no result: HIV Env fusion)
CCc1ccc(NC(=O)CSc2nnc(-c3n[nH]c4ccccc34)n2-c2ccccc2)cc1	none
CCOC(=O)Cn1c(=O)n(CC(=O)OCC)c2ccccc21	none | VATPase regulator inactive
Cc1ccc(/C=N/NC(=O)C(O)c2ccccc2)o1 (stereo not drawn)	none
Cc1ccc(F)c(NC(=O)/C(C#N)=C(\O)c2ccc(C(C)(C)C)cc2)c1	V-ATPase pH 16.4 | VATPase regulator inactive
CC(=O)N(C)C[C@@H]1Oc2ncc(/C=C/c3ccccc3)cc2C(=O)N([C@@H](C)CO)C[C@H]1C	none (no result: GalR3 antagonist, NR2E3 ag-1, NR2E3 ag-2, FXN GAA850 act, V-ATPase pH)
Cc1cc(C=O)c(C)n1-c1cccc(C(=O)O)c1	none
COC(=O)c1ccc(NC(=O)c2ccc(NS(=O)(=O)c3cccc4cccnc34)cc2)cc1	none (no result: GalR3 antagonist, HIV Env fusion)
COc1ccccc1N1CCN(C2CCCN(S(=O)(=O)c3ccc(C)cc3)C2)CC1 (stereo not drawn)	V-ATPase pH 10.3 | VATPase regulator inactive
CC(=O)c1cnn(-c2ccc(Cl)cc2)c1C	none | VATPase regulator inactive
C[C@@H]1CCCCO[C@H](CN(C)Cc2ccc(Cl)c(Cl)c2)[C@H](C)CN([C@@H](C)CO)C(=O)c2cc(NC(=O)Cc3ccccc3)ccc2O1	none (no result: GalR3 antagonist, NR2E3 ag-1, NR2E3 ag-2, FXN GAA850 act, V-ATPase pH)
C[C@H](CO)N1C[C@H](C)[C@@H](CN(C)C(=O)c2cnccn2)Oc2ncc(/C=C/c3ccccc3)cc2C1=O	none (no result: GalR3 antagonist, NR2E3 ag-1, NR2E3 ag-2, FXN GAA850 act, V-ATPase pH)
C[C@H](CO)N1C[C@H](C)[C@@H](CN(C)C(=O)c2cnccn2)Oc2cc(Br)ccc2S1(=O)=O	none (no result: GalR3 antagonist, NR2E3 ag-1, NR2E3 ag-2, FXN GAA850 act, V-ATPase pH)
CC(=O)c1sc(=S)n(-c2ccc(Cl)cc2)c1C	none | VATPase regulator inactive
CC(C)NC(=O)Nc1ccc2c(c1)C(=O)N([C@H](C)CO)C[C@H](C)[C@@H](CN(C)C(=O)Nc1ccccc1)OCCCC[C@H](C)O2	none (no result: GalR3 antagonist, NR2E3 ag-1, NR2E3 ag-2, FXN GAA850 act, V-ATPase pH)
CCOC(=O)Cn1c(=O)c(-c2ccccc2NC)nc2ccccc21	none (no result: HIV Env fusion) | VATPase regulator inactive
COC(=O)C[C@H]1CC[C@@H]2[C@H](COc3ccc(NC(=O)c4ccc(F)c(F)c4)cc3C(=O)N2C)O1	none (no result: GalR3 antagonist, NR2E3 ag-1, NR2E3 ag-2, FXN GAA850 act, V-ATPase pH)
Cc1nn(C)c2ncc(C(=O)c3ccccc3O)cc12	none
CN1CCN(c2nc3c(c(=O)[nH]c(=O)n3C)n2Cc2ccc(Cl)cc2)CC1	none (no result: NR2E3 ag-1)
CC1=C(C(=O)Nc2ccccc2)C(c2cccc([N+](=O)[O-])c2)Nc2nc3ccccc3n21 (stereo not drawn)	V-ATPase pH 17.4 | VATPase regulator inactive
CCOC(=O)C1CCN(S(=O)(=O)c2cccc(-c3cn4cc(C)ccc4n3)c2)CC1	none (no result: HIV Env fusion)
CC(C)(C)c1ccc(-c2nnc(NC(=O)c3ccccc3)s2)cc1	none (no result: HIV Env fusion)
CN1C2=NCCN2C(=O)c2cc(Cl)ccc21	none
CC1(C)CC(=O)C2=C(C1)Oc1ncn(Cc3ccco3)c(=N)c1C2c1ccccc1 (stereo not drawn)	none (no result: HIV Env fusion)
O=C(Nc1ccccc1F)N[C@H]1CC[C@@H](CCNC(=O)C2CCCC2)O[C@H]1CO	none (no result: GalR3 antagonist, NR2E3 ag-1, NR2E3 ag-2, FXN GAA850 act, V-ATPase pH)
COc1ccc(NC(=O)N(C)C[C@@H]2OCCCC[C@H](C)Oc3ccc(NS(=O)(=O)c4ccc(C)cc4)cc3C(=O)N([C@H](C)CO)C[C@@H]2C)cc1	none (no result: GalR3 antagonist, NR2E3 ag-1, NR2E3 ag-2, FXN GAA850 act, V-ATPase pH)
CCn1c(C)nc2cc(C(=O)NN=Cc3ccccc3OC(F)F)ccc21	none (no result: NR2E3 ag-1)
NNC(=O)c1ccc(COCC(F)(F)F)cc1	V-ATPase pH 9.1 | VATPase regulator inactive
c1cnc(N2CCSCC2)nc1	V-ATPase pH 10 (no result: HIV Env fusion) | VATPase regulator inactive
Nc1ccc2c(c1)C(=O)c1cc(N)c(Cl)cc1-2	none (no result: NR2E3 ag-1, HIV Env fusion)
COc1ccc(Nc2nnc(C)c(=O)[nH]2)c(OC)c1	V-ATPase pH 11.5 | VATPase regulator inactive
